What was measured:
4T1 tumor-bearing mice [1] = assay: In vivo biodistribution after tail vein injection; parameters: species or system BALB/c mice; conditions: 1–24 h
How it was run: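 Female BALB/c mice (4–6 weeks, 18–20 g) received 5 × 10^5 4T1 cells subcutaneously in the right flank and were grouped once tumors reached about 100 mm3. Test compound (100 μL, 2.845 mg/mL in PBS) was injected into the tail vein; free P18 in 10% DMSO/PBS served as comparator. P18 fluorescence was imaged by IVIS under isoflurane at 1, 3, 6, 9, 12 and 24 h. Mean tumor-site intensity was computed, and excised organs and tumor were imaged at 24 h.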

4T1 tumor-bearing mice [2] = assay: Tumor retention after intratumoral injection; assay type: in vivo, BALB/c mice; conditions: observed 6–120 h
How it was run: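 4T1 flank tumors were raised in female BALB/c mice, and test compound or free P18 solution (10 μL) was injected into the tumor. Fluorescence was imaged by IVIS under isoflurane at 6, 12, 24, 48, 72, 96 and 120 h, and tumor intensity was quantified. In a separate pair of groups, the MMP-2 inhibitor Ilomastat (8 mg/kg) was injected into the tumor 15 min before the test compound, compared with no inhibitor. Tumor fluorescence was imaged at serial time points.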

4T1 tumor-bearing mice [3] = assay: In vivo photothermal effect; parameters: species or system BALB/c mice; conditions: 6 h after tail vein injection, 660 nm, 0.5 W/cm^2, 6 min
How it was run: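 The 4T1 model was female BALB/c mice with subcutaneous flank tumors, in two groups. One group got test compound i.v. (100 μL, 2.845 mg/mL in PBS); the comparator group got free P18 solution (100 μL) under the same conditions. Infrared thermal camera images and tumor temperature curves were recorded during irradiation.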

## Purpurin 18 [P18]
4T1 tumor-bearing mice [1]
  fluorescence signal at the tumor site: barely detectable
4T1 tumor-bearing mice [2]
  course of tumor fluorescence intensity post i.t. injection: decreased gradually until 120 h
4T1 tumor-bearing mice [3]
  temperature of the tumor under laser irradiation: 41 °C
